Values after ≈ are worked out from the molar mass of the structure shown. Active and inactive are the calls of the source. The rule behind the calls is not given here.
How the values were obtained:
Type in all cases: functional
Staphylococcus aureus [1] = assay: Antibacterial activity against Staphylococcus aureus NCIB 8588 after 24 hrs by agar well diffusion method; as to IZ: test concentration or dose not given here
How it was run: (§1)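 Agar well diffusion. Clinical isolates were first checked for viability, then grown in nutrient broth for 8 h at 37 °C. About 0.2 ml of broth culture was mixed into 18 ml molten diagnostic sensitivity test agar cooled to 45 °C and poured into plates. Compounds in DMSO went into bored wells, with streptomycin as reference. Plates stood 1 h for diffusion, then were incubated upright at 37 °C for 24 h. Clear inhibition zones were read in mm.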

Escherichia coli [2] = assay: Antibacterial activity against Escherichia coli NCIB 86 after 24 hrs by agar well diffusion method; how it was run: as §1; as to IZ: test concentration or dose not given here
Pseudomonas fluorescens = assay: Antibacterial activity against Pseudomonas fluorescens NCIB 3756 after 24 hrs by agar well diffusion method; how it was run: as §1; as to IZ: test concentration or dose not given here
Klebsiella pneumoniae [3] = assay: Antibacterial activity against Klebsiella pneumoniae NCIB 418 after 24 hrs by agar well diffusion method; how it was run: as §1; as to IZ: test concentration or dose not given here
Bacillus subtilis [4] = assay: Antibacterial activity against Bacillus subtilis NCIB 3610 after 24 hrs by agar well diffusion method; how it was run: as §1; as to IZ: test concentration or dose not given here
Bacillus cereus [5] = assay: Antibacterial activity against Bacillus cereus NCIB 6349 after 24 hrs by agar well diffusion method; how it was run: as §1; as to IZ: test concentration or dose not given here
Shigella dysenteriae [6] = assay: Antibacterial activity against Shigella dysenteriae after 24 hrs by agar well diffusion method
Pseudomonas aeruginosa = assay: Antibacterial activity against Pseudomonas aeruginosa NCIB 950 after 24 hrs by agar well diffusion method; how it was run: as §1; as to IZ: test concentration or dose not given here
Candida albicans = assay: Antifungal activity against Candida albicans after 3 days by agar well diffusion method
Bacillus anthracis [7] = assay: Antibacterial activity against Bacillus anthracis after 72 hrs
[8] = test system: Geobacillus stearothermophilus; assay: Antibacterial activity against Bacillus stearothermophilus NCIB 8222 after 72 hrs; conditions: NCIB 8222, 72 h
How it was run: (§2)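 MIC by the Russell and Furr method, run on selected Gram-positive and Gram-negative strains. Once the agar had set and its surface had dried, nutrient agar plates were streaked with overnight broth cultures. They were incubated at 37 °C for up to 72 h and scored for presence or absence of growth.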

Bacillus subtilis [9] = assay: Antibacterial activity against Bacillus subtilis NCIB 3610 after 72 hrs; conditions: NCIB 3610, 72 h; how it was run: as §2
Bacillus cereus [10] = assay: Antibacterial activity against Bacillus cereus NCIB 6349 after 72 hrs; how it was run: as §2
Staphylococcus aureus [11] = assay: Antibacterial activity against Staphylococcus aureus NCIB 8588 after 72 hrs; conditions: NCIB 8588, 72 h; how it was run: as §2
Escherichia coli [12] = assay: Antibacterial activity against Escherichia coli NCIB 86 after 72 hrs; how it was run: as §2
Klebsiella pneumoniae [13] = assay: Antibacterial activity against Klebsiella pneumoniae NCIB 418 after 72 hrs; how it was run: as §2
Shigella dysenteriae [14] = assay: Antibacterial activity against Shigella dysenteriae after 72 hrs
How it was run: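 MIC by agar dilution: compound-containing nutrient agar was set and surface-dried, then streaked with overnight broth culture of the clinical isolate. Incubated at 37 °C for up to 72 h and scored for presence or absence of growth. Streptomycin was the reference.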

Bacillus anthracis [15] = assay: Antibacterial activity against Bacillus anthracis after 24 hrs by agar well diffusion method
[16] = test system: Geobacillus stearothermophilus; assay: Antibacterial activity against Bacillus stearothermophilus NCIB 8222 after 24 hrs by agar well diffusion method; how it was run: as §1; as to IZ: test concentration or dose not given here

| Compound | inhibition zone (IZ) (Staphylococcus aureus [1]) | inhibition zone (IZ) (Escherichia coli [2]) | inhibition zone (IZ) (Pseudomonas fluorescens) | inhibition zone (IZ) (Klebsiella pneumoniae [3]) | inhibition zone (IZ) (Bacillus subtilis [4]) | inhibition zone (IZ) (Bacillus cereus [5]) | inhibition zone (IZ) (Shigella dysenteriae [6]) | inhibition zone (IZ) (Pseudomonas aeruginosa) | inhibition zone (IZ) (Candida albicans) | MIC (Bacillus anthracis [7]) | MIC [8] [µg/mL] | MIC (Bacillus subtilis [9]) [µg/mL] | MIC (Bacillus cereus [10]; NCIB 6349, 72 h) [µg/mL] | MIC (Staphylococcus aureus [11]) [µg/mL] | MIC (Escherichia coli [12]; NCIB 86, 72 h) [µg/mL] | MIC (Klebsiella pneumoniae [13]; NCIB 418, 72 h) [µg/mL] | MIC (Shigella dysenteriae [14]) | inhibition zone (IZ) (Bacillus anthracis [15]) | inhibition zone (IZ) [16] | also measured |
| --- | --- | --- | --- | --- | --- | --- | --- | --- | --- | --- | --- | --- | --- | --- | --- | --- | --- | --- | --- | --- |
| NNc1nc2ccccc2[nH]c1=O | 24 mm | 25 mm | 0 mm | 10 mm | 20 mm | 28 mm | 22 mm | 15 mm | 18 mm | 15.6 µg/mL (≈ 88.5 µM) | 15.6 (≈ 88.5 µM) | 15.6 (≈ 88.5 µM) | 15.6 (≈ 88.5 µM) | 125 (≈ 710 µM) | 15.6 (≈ 88.5 µM) | 125 (≈ 710 µM) | 125 µg/mL (≈ 710 µM) | 24 mm | 15 mm | – |
| O=C1Nc2ccc(Br)cc2/C1=N/Nc1nc2ccccc2[nH]c1=O | 20 mm | 13 mm | 11 mm | 15 mm | 13 mm | 15 mm | 11 mm | 0 mm | 15 mm | 125 µg/mL (≈ 325 µM) | 15.6 (≈ 40.6 µM) | 62.5 (≈ 163 µM) | 62.5 (≈ 163 µM) | 15.6 (≈ 40.6 µM) | 62.5 (≈ 163 µM) | 31.3 (≈ 81.5 µM) | 125 µg/mL (≈ 325 µM) | 8 mm | 22 mm | – |
| O=C1Nc2ccccc2/C1=N/Nc1nc2ccccc2[nH]c1=O | 19 mm | 10 mm | 0 mm | 12 mm | 14 mm | 0 mm | 0 mm | 17 mm | 20 mm | 125 µg/mL (≈ 409 µM) | 62.5 (≈ 205 µM) | 62.5 (≈ 205 µM) | – | 31.3 (≈ 103 µM) | 125 (≈ 409 µM) | 62.5 (≈ 205 µM) | 15.6 µg/mL (≈ 51.1 µM) | 11 mm | 13 mm | MIC (Bacillus cereus [10]): inactive |
| CC1CCCC/C1=N\Nc1nc2ccccc2[nH]c1=O (stereo not drawn) | 19 mm | 12 mm | 13 mm | 15 mm | 12 mm | 13 mm | 0 mm | 0 mm | 14 mm | 15.6 µg/mL (≈ 57.7 µM) | 7.8 (≈ 28.9 µM) | 62.5 (≈ 231 µM) | 15.6 (≈ 57.7 µM) | 7.8 (≈ 28.9 µM) | 31.3 (≈ 116 µM) | 7.8 (≈ 28.9 µM) | inactive | 16 mm | 25 mm | – |
| C/C(=N\Nc1nc2ccccc2[nH]c1=O)c1cc2cc(Cl)ccc2oc1=O | 32 mm | 30 mm | 10 mm | 32 mm | 33 mm | 30 mm | 19 mm | 14 mm | 14 mm | 7.8 µg/mL (≈ 20.5 µM) | 7.8 (≈ 20.5 µM) | 7.8 (≈ 20.5 µM) | 7.8 (≈ 20.5 µM) | 15.6 (≈ 41 µM) | 7.8 (≈ 20.5 µM) | 7.8 (≈ 20.5 µM) | 15.6 µg/mL (≈ 41 µM) | 25 mm | 30 mm | – |
| C/C(=N\Nc1nc2ccccc2[nH]c1=O)c1cc2cc(Br)ccc2oc1=O | 14 mm | 18 mm | 0 mm | 18 mm | 30 mm | 15 mm | 0 mm | 0 mm | 21 mm | 62.5 µg/mL (≈ 147 µM) | 7.8 (≈ 18.3 µM) | 7.8 (≈ 18.3 µM) | 62.5 (≈ 147 µM) | 62.5 (≈ 147 µM) | 62.5 (≈ 147 µM) | 62.5 (≈ 147 µM) | inactive | 16 mm | 29 mm | – |
| CCC(CC)=NNc1nc2ccccc2[nH]c1=O | 10 mm | 15 mm | 0 mm | 15 mm | 20 mm | 28 mm | 0 mm | 0 mm | 18 mm | inactive | 7.8 (≈ 31.9 µM) | 31.3 (≈ 128 µM) | 7.8 (≈ 31.9 µM) | 62.5 (≈ 256 µM) | 31.3 (≈ 128 µM) | 31.3 (≈ 128 µM) | inactive | 0 mm | 25 mm | – |
| Cc1ccc2c(c1)/C(=N/Nc1nc3ccccc3[nH]c1=O)C(=O)N2 | 19 mm | 14 mm | 0 mm | 17 mm | 15 mm | 10 mm | 14 mm | 0 mm | 30 mm | inactive | 62.5 (≈ 196 µM) | 31.3 (≈ 98 µM) | 62.5 (≈ 196 µM) | 15.6 (≈ 48.9 µM) | 31.3 (≈ 98 µM) | 15.6 (≈ 48.9 µM) | 31.3 µg/mL (≈ 98 µM) | 0 mm | 13 mm | – |
| CN[C@@H]1[C@H](O[C@H]2[C@H](O[C@H]3[C@H](O)[C@@H](O)[C@H](N=C(N)N)[C@@H](O)[C@@H]3N=C(N)N)O[C@@H](C)[C@]2(O)C=O)O[C@@H](CO)[C@H](O)[C@H]1O [STREPTOMYCIN] | 21 mm | 0 mm | 30 mm | 0 mm | 20 mm | 28 mm | 22 mm | 0 mm | inactive | 31.3 µg/mL (≈ 53.8 µM) | 7.8 (≈ 13.4 µM) | 15.6 (≈ 26.8 µM) | 7.8 (≈ 13.4 µM) | 7.8 (≈ 13.4 µM) | – | – | 15.6 µg/mL (≈ 26.8 µM) | 18 mm | 23 mm | MIC (Escherichia coli [12]): inactive; MIC (Klebsiella pneumoniae [13]): inactive |
| CC/C(C)=N\Nc1nc2ccccc2[nH]c1=O | 19 mm | 21 mm | 0 mm | 19 mm | 16 mm | 25 mm | 0 mm | 0 mm | 22 mm | 62.5 µg/mL (≈ 271 µM) | 31.3 (≈ 136 µM) | 31.3 (≈ 136 µM) | 7.8 (≈ 33.9 µM) | 15.6 (≈ 67.7 µM) | 31.3 (≈ 136 µM) | 62.5 (≈ 271 µM) | inactive | 12 mm | 17 mm | – |
| O=C1Nc2ccc(Cl)cc2/C1=N/Nc1nc2ccccc2[nH]c1=O | 25 mm | 19 mm | 0 mm | 20 mm | 20 mm | 28 mm | 10 mm | 0 mm | 18 mm | 15.6 µg/mL (≈ 45.9 µM) | 7.8 (≈ 23 µM) | 15.6 (≈ 45.9 µM) | 7.8 (≈ 23 µM) | 7.8 (≈ 23 µM) | 15.6 (≈ 45.9 µM) | 7.8 (≈ 23 µM) | 62.5 µg/mL (≈ 184 µM) | 20 mm | 24 mm | – |
| O=c1[nH]c2ccccc2nc1NN=C1CCCCC1 | 19 mm | 11 mm | 12 mm | 17 mm | 16 mm | 25 mm | 10 mm | 0 mm | 21 mm | inactive | 31.3 (≈ 122 µM) | 31.3 (≈ 122 µM) | 15.6 (≈ 60.9 µM) | 15.6 (≈ 60.9 µM) | 62.5 (≈ 244 µM) | 15.6 (≈ 60.9 µM) | 125 µg/mL (≈ 488 µM) | 0 mm | 15 mm | – |
| NYSTATIN | inactive | inactive | inactive | inactive | inactive | inactive | inactive | inactive | – | – | – | – | – | – | – | – | – | inactive | inactive | – |

— ChEMBL document CHEMBL1157693, “Microwave assisted synthesis and antimicrobial activity of 2-quinoxalinone-3-hydrazone derivatives” (2010)
